Screening data: PubChem, The Scripps Research Institute Molecular Screening Center
Compounds with a hit are over-represented: about 1.6% of the library has one in this group of screens.
LEDGF integ inh = blocks HIV-1 LEDGF/p75-dependent DNA integration | inhibition, % at 3.7 µM | TR-FRET IN-LEDGF/p75 DNA integration, Eu/Cy5 | actives 0.64% (n = 370,000);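 active means inhibition above the screen-wide mean plus 3 SD, cut at about 13% in these data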;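 further: signal is the Cy5 over europium emission ratio at 671 and 618 nm; 0% = plate median of compound wells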
UHRF1 binding = blocks human UHRF1 binding to methylated DNA; Q96T88; UHRF1 binding to methylated oligo, TR-FRET; inhibition, % at 4.4 µM; actives 0.75% (n = 370,000); AID 687016; in the data active means inhibition above about 21%;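 further: UHRF1 SRA domain binding a hemimethylated CpG hairpin DNA probe; 0% = median of test compound wells and 100% = reference inhibitor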
Target sequence (Q96T88 whole entry, looked up, the tested form may be a part): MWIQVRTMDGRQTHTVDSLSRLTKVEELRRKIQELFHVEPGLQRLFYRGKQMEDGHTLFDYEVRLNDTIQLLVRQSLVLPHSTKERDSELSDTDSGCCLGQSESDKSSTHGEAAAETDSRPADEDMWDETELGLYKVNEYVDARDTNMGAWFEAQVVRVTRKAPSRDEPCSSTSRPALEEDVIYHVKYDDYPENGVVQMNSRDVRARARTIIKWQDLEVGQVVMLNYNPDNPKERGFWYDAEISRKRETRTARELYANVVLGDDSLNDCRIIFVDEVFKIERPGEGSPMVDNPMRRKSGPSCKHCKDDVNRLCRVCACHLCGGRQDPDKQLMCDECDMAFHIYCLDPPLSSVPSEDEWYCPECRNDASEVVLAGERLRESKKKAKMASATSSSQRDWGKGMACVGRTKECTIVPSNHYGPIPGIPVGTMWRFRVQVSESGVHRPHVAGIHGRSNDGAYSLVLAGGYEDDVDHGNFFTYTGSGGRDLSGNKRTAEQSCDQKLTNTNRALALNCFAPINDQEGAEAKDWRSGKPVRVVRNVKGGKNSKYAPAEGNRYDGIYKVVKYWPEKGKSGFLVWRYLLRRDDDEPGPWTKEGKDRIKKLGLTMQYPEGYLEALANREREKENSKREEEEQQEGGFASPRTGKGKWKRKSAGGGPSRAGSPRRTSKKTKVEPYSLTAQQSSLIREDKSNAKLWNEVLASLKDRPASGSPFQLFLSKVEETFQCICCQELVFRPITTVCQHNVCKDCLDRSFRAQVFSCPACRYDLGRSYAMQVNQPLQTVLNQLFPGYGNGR
MBD2 inh = MBD2-methylated oligo binding inhibition; Q9UBB5; TR-FRET, MBD2 binding to methylated oligonucleotide; inhibition, % at 4.4 µM; actives 0.31% (n = 370,000); AID 686964; in the data active means inhibition above about 13%
TDP2 absorb = blocks human TDP2 phosphodiesterase activity | O95551 | recombinant TDP2, T5PNP hydrolysis, p-nitrophenol absorbance 415 nm | inhibition, % at 12.8 µM | actives 0.34% (n = 370,000) | AID 720702;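 active means inhibition above the mean of all tested compounds plus 3 SD, set per campaign, cut at about 25% in these data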;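 further: 0% = DMSO with enzyme and 100% = buffer with substrate but no TDP2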
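Read-out basis: percent inhibition. System: recombinant human TDP2. Buffer or medium: Mg2+-containing Tris-HCl buffer, pH 7.5. Repeats: single replicate. Timing: reaction 2 h, 37 °C. Benchmarks: high control without enzyme, low control DMSO plus TDP2. Probe or stimulus: 5 mM T5PNP. Doses: 12.8 µM only. Measured by: epi absorbance of p-nitrophenol freed from T5PNP by hydrolysis.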
* = called active by the depositor.

SMILES | LEDGF integ inh | UHRF1 binding | MBD2 inh | TDP2 absorb
COc1cc2c(cc1OC)C(C)N(C(=O)C1=NN(c3cccc(C)c3)C(=O)CC1)CC2 (stereo not drawn) | 0 | 22* | 10 | 10
CC(=O)Nc1ccc(S(=O)(=O)Nc2cccc(-c3nc4cc(C)ccc4o3)c2)cc1 | 7 | 21* | 6 | -4
COC(=O)c1ccc2nc(-c3ccc(C)cc3)c(Cc3ccc(C)cc3)n2c1 | 3 | 21* | -1 | -4
O=c1c2ccccc2nc2n1C(CSCc1ccc(Cl)cc1Cl)CS2 (stereo not drawn) | 2 | 22* | 8 | 3
O=C(CN1C(=O)S/C(=C\c2ccc(-c3cc(C(=O)O)ccc3Cl)o2)C1=O)Nc1ccc2c(c1)OCO2 | 18* | 17 | 6 | -17
Cc1cc(Cl)cc(Cl)c1OCCCCN(C)C | 3 | 22* | 4 | 17
Cc1nc2ccc(S(=O)(=O)NCC(=O)N(C)Cc3ccc(F)cc3)cc2s1 | -2 | 3 | 1 | 2
Cc1ccccc1N1CCN(C2CCCN(C(=O)c3csc(C(C)C)n3)C2)CC1 (stereo not drawn) | 15* | 1 | 0 | -2
O=C1CC(N2CCCN(Cc3ccccc3)CC2)=NC(=O)N1c1ccc(Br)cc1 | 5 | 0 | 0 | -7
COc1ccc(N2CCN(C(=O)CCS(=O)(=O)c3ccc(OC)cc3)CC2)cc1 | -3 | 0 | -3 | 10
CCOC(=O)c1oc2ccc(CNC(C)(C)C)c(Cl)c2c1C | 3 | 97* | -3 | -13
COC(=O)C(N)Cc1ccc(O)c(O)c1 (stereo not drawn) | 4 | -5 | 2 | 3
COc1ccc(S[C@]2(C(=O)N3CCOCC3)CC(=O)N(P(=O)(OC)OC)[C@@H]2c2ccc(OC)cc2)cc1 | -2 | 0 | 3 | 1
Cc1ccc(S(=O)(=O)N2CCC(C(=O)N[C@H](C(=O)N3CCN(C)CC3)C(C)C)CC2)cc1 | -2 | 22* | 1 | 7
COC(=O)c1ccc2c(C3(c4c[nH]c5ccccc45)CCN(C(=O)OC(C)(C)C)CC3)c[nH]c2c1 | -4 | 4 | 8 | 6
CCOC(=O)C1=C(C)N(C)C(C)=C(C(=O)OCC)C1c1ccc(Cl)cc1 | -1 | 26* | 6 | -6
CC(C)c1ccccc1-n1c(SCC(=O)N2CCc3ccccc3C2)nc2ccccc2c1=O | 1 | 3 | 8 | -4
Cc1ccc(/C(N)=N/OC(=O)Cc2cccc3ccccc23)cc1 | 0 | 24* | 6 | -8
COC1=C[C@H](C(=O)NC2CCN(Cc3ccccc3)CC2)[C@@]2(C)Cc3ccccc3[C@H]2CC1=O | -1 | -1 | -5 | 5
COc1cc(NC(=O)[C@H]2O[C@@H](n3ccc(N)nc3=O)[C@H](O)[C@@H]2O)cc(OC)c1OC | -2 | 43* | 4 | 0
Cc1ccc(CNC[C@@]23CO[C@H](c4ccc(Cl)cc4)N2[C@@H](c2ccc(Cl)cc2)SC3)o1 | -1 | 0 | 1 | 0
O=C(c1ccc(CNS(=O)(=O)c2ccccc2)cc1)N1CCN(c2ccccn2)CC1 | 3 | 23* | 13 | 4
O=C(CN1CCN(c2ccccc2F)CC1)c1ccc(O)c(O)c1 | 64* | 6 | -4 | 12
COC(=O)[C@]1(CNC(=O)C(F)(F)F)CC(=O)N(C)[C@@H]1c1ccccc1 | 6 | 10 | 5 | -10
CCCCCN1CCCCC(NC(=O)c2ccc(F)cc2)C1=O (stereo not drawn) | 2 | -1 | -5 | 13
SMILES | LEDGF integ inh | UHRF1 binding | MBD2 inh | TDP2 absorb
Cc1cccc(-c2cccc3c4c([nH]c23)[C@@H]2C[C@H](N(C)C(=O)c3ccccc3C)[C@H]([C@H](C)O)CN2CC4)c1 | 5 | -2 | 1 | -10
CCCCCC(=O)N/N=C/c1ccc([N+](=O)[O-])o1 | -1 | 2 | 2 | -8
CCCc1nc2ccc(C)cn2c1Cc1ccccc1OC | -1 | 22* | 10 | 1
O=S(=O)(c1ccc(F)cc1)n1c(CN2CCOCC2)nc2ccccc21 | -2 | 2 | -4 | 2
C=CCCC1CN(CC=C)S(=O)(=O)c2c(F)cccc2O1 (stereo not drawn) | 1 | 22* | 8 | 6
S=C(Nc1cccc(Br)c1)OC1CCC12CCC(c1ccccc1)CC2 (stereo not drawn) | 1 | 3 | 3 | 2
COc1cc(/C=N/Nc2ccccn2)ccc1O | 5 | -1 | -1 | -3
CCN(C[C@H]1[C@@H](c2ccc(C3=CCCC3)cc2)[C@H](CO)N1C(=O)c1cccnc1)S(=O)(=O)c1ccccc1[N+](=O)[O-] | 3 | 0 | 4 | 5
Cc1cccc(CCNC(=O)c2ccc3c(c2)ncn3C2CCCCC2)c1 | 2 | 3 | -4 | 1
Cc1ccc(C(=O)CCC(=O)Nc2ccc(C)cn2)cc1 | 5 | 29* | -4 | -19
CC(C)(C)OC(=O)/C=C/[C@H](CCCCl)Sc1ccc(C(C)(C)C)cc1 | 3 | 1 | -2 | -2
Cc1ccc2nc(-c3cccc(Br)c3)c(CC3CCCCC3)n2c1 | -1 | 21* | 6 | 7
C=CCn1cnc2c(c1=O)c1nc3ccccc3nc1n2/N=C/c1cc(OC)c(OC)c(OC)c1 | 1 | 2 | -5 | 6
COc1ccc(-c2ccc3c(n2)CCCN3S(=O)(=O)c2ccccc2C)cc1 | 2 | 1 | -3 | -7
Cc1cc(C)cc(NC(=S)Nc2cccc3ccccc23)c1 | -3 | 66* | -1 | -1
CC(C)C[C@@H](CN)NC(=O)c1nc[nH]c1C(=O)N[C@@H](Cc1ccccc1)C(=O)CNC[C@H](C)NC(=O)c1nc[nH]c1C(=O)N[C@@H](CC(=O)O)C(=O)O | -4 | 3 | 1 | 3
Cc1ccc(CSc2nnc(-c3cccs3)o2)cc1C | -3 | 1 | -4 | -2
CCCn1nc2cc(C(=O)NCc3ccc(OC(F)(F)F)cc3)ccc2c1OCC | 0 | 0 | 0 | -8
COC(=O)c1ccc(OC(=O)CS(=O)c2ccccc2[N+](=O)[O-])cc1 (stereo not drawn) | 0 | 62* | -3 | -3
CC(Sc1nc2cc([N+](=O)[O-])ccc2n1-c1cccc(C(F)(F)F)c1)C(=O)NC(N)=O (stereo not drawn) | 2 | 95* | 3 | -3
CCOc1ccccc1OCC(=O)Nc1ccc(S(=O)(=O)N(C)C)cc1 | 1 | 47* | -6 | 6
COc1ccc(CNC(=O)N[C@@H](CC(C)C)C(=O)O)cc1OC | -3 | 26* | 11 | 9
Cc1cccnc1NC(=O)/C=C/c1ccc2c(c1)OCO2 | 7 | 23* | 6 | 14
O=C(Cn1cnc2sc(-c3ccccc3)cc2c1=O)NCc1ccco1 | 11 | 50* | 10 | 8
